# Measurements: the array DNA melting data of Ke et al. (doi:10.1101/2024.01.08.574731)
# Assays:
# [1] = melting temperature; fluorescence melt of hairpins on a sequencing array, two-state fit, raised by 9.35 °C to match UV melts; conditions: sodium 0.088 M
# In short: (§1)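 Cy3 signals were normalised both to pre-quench Cy3 and to control constructs. They came from library hairpins carrying annealed Cy3 and quencher oligos on a sequenced MiSeq flow cell, imaged in 50 mM Na-HEPES pH 8.0, 25 mM NaCl, in 2.5 °C steps up to 60 °C. Bootstrapped two-state fits gave melting temperature and folding enthalpy, and four replicates were combined by inverse variance. Fitted temperatures were then raised by 9.35 °C to match UV melts.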
# [2] = folding enthalpy; higher = less favourable; fluorescence melt of hairpins on a sequencing array, two-state fit; conditions: sodium 0.088 M
# In short: as §1
sequence,measurement,setting,value
GTTGCCGAAAGGCATAAC ((((((....)))..))),Tm,[1],36.8 °C
same,folding enthalpy,[2],-9 kcal/mol
GTTGCCGAAAGGCCCAAC ((((((....)))..))),Tm,[1],29.4 °C
same,folding enthalpy,[2],-6.79 kcal/mol
GTTGCCGAAAGGCTAAC ((((((....))).))),Tm,[1],42.3 °C
same,folding enthalpy,[2],-14 kcal/mol
GTTGCCGAAAGGCTCAAC ((((((....)))..))),Tm,[1],29.8 °C
same,folding enthalpy,[2],-7.95 kcal/mol
GTTGCCGCGAAAGCGAAC (((..(((....)))))),Tm,[1],35.6 °C
same,folding enthalpy,[2],-12.6 kcal/mol
GTTGCCGGAAACGACAAC ((((.((....)).)))),Tm,[1],48.5 °C
same,folding enthalpy,[2],-28 kcal/mol
GTTGCGCGAAAGCGAAAC (((.(((....))).))),Tm,[1],59.5 °C
same,folding enthalpy,[2],-27.8 kcal/mol
GTTGCGGGAAACCGCAGC (.(((((....))))).),Tm,[1],56.4 °C
same,folding enthalpy,[2],-14.2 kcal/mol
GTTGCTGGAAACAGCGAC ((.((((....)))).)),Tm,[1],54.3 °C
same,folding enthalpy,[2],-39.6 kcal/mol
GTTGCTGGAAACAGTAGC (.(.(((....))).).),Tm,[1],35.3 °C
same,folding enthalpy,[2],-19.7 kcal/mol
GTTGGACCGAAAGGTAAC (((..(((....)))))),Tm,[1],35.8 °C
same,folding enthalpy,[2],-20 kcal/mol
GTTGGAGGAAACTTCAAC ((((.((....)).)))),Tm,[1],41.9 °C
same,folding enthalpy,[2],-31.4 kcal/mol
GTTGGCCGAAAGGCTAAC (((.(((....))).))),Tm,[1],58.3 °C
same,folding enthalpy,[2],-28.6 kcal/mol
GTTGGCGAAAGCCCAAAC ((((((....)))..))),Tm,[1],24.8 °C
same,folding enthalpy,[2],-7.1 kcal/mol
GTTGGCGAAAGCCGTAAC ((((((....)))..))),Tm,[1],33.4 °C
same,folding enthalpy,[2],-9.54 kcal/mol
GTTGGCGGAAACGCCGAC ((.((((....)))).)),Tm,[1],59.4 °C
same,folding enthalpy,[2],-25 kcal/mol
GTTGGCGGAAACGCTGAC ((..(((....)))..)),Tm,[1],45 °C
same,folding enthalpy,[2],-16.8 kcal/mol
GTTGGCGGAAACGTCGAC ((.(.((....)).).)),Tm,[1],47.6 °C
same,folding enthalpy,[2],-19.1 kcal/mol
GTTGGGACGAAAGTCAAC (((..(((....)))))),Tm,[1],41.5 °C
same,folding enthalpy,[2],-19.6 kcal/mol
GTTGGGGCGAAAGCCAAC (((..(((....)))))),Tm,[1],46 °C
same,folding enthalpy,[2],-16.5 kcal/mol
GTTGGTCGAAAGACAAC (((.(((....)))))),Tm,[1],45.7 °C
same,folding enthalpy,[2],-20.4 kcal/mol
GTTGGTCGAAAGACGAAC (((.(((....))).))),Tm,[1],48.1 °C
same,folding enthalpy,[2],-29.9 kcal/mol
GTTGGTGCGAAAGCAAAC (((..(((....)))))),Tm,[1],43 °C
same,folding enthalpy,[2],-20.7 kcal/mol
GTTGGTGGAAACACTAAC (((.(((....))).))),Tm,[1],45 °C
same,folding enthalpy,[2],-29.6 kcal/mol
GTTGGTGGAAACACTAGC (.(.(((....))).).),Tm,[1],27.8 °C
same,folding enthalpy,[2],-9.95 kcal/mol
GTTGGTGGAAACATCAAC ((((.((....)).)))),Tm,[1],46.5 °C
same,folding enthalpy,[2],-37.8 kcal/mol
GTTGGTGGAAACGCTAAC (((.(.(....).).))),Tm,[1],30.7 °C
same,folding enthalpy,[2],-14 kcal/mol
GTTGTACGAAAGTAAAAC (((.(((....))).))),Tm,[1],38.8 °C
same,folding enthalpy,[2],-26.7 kcal/mol
GTTGTAGGAAACTACAAC (((((((....))))))),Tm,[1],56.1 °C
same,folding enthalpy,[2],-40.5 kcal/mol
GTTGTAGGAAACTATGAC ((..(((....)))..)),Tm,[1],26.6 °C
same,folding enthalpy,[2],-14.1 kcal/mol
GTTGTCCGAAAGGAAAAC (((.(((....))).))),Tm,[1],44.9 °C
same,folding enthalpy,[2],-26.9 kcal/mol
GTTGTCCGAAAGGAGAAC (((.(((....))).))),Tm,[1],51.2 °C
same,folding enthalpy,[2],-28.5 kcal/mol
GTTGTCGAAAGACCAAAC ((((((....)))..))),Tm,[1],26 °C
same,folding enthalpy,[2],-10.6 kcal/mol
GTTGTCGAAAGACCAAC ((((((....))).))),Tm,[1],38 °C
same,folding enthalpy,[2],-20.4 kcal/mol
GTTGTCGAAAGACGAAC ((((((....))).))),Tm,[1],39.8 °C
same,folding enthalpy,[2],-17.9 kcal/mol
GTTGTCGAAAGACGGAAC ((((((....)))..))),Tm,[1],31.3 °C
same,folding enthalpy,[2],-10.3 kcal/mol
GTTGTCGCGAAAGCGAAC (((..(((....)))))),Tm,[1],56.9 °C
same,folding enthalpy,[2],-15.7 kcal/mol
